Screens from PubChem.
HKDC1 inh – HKDC1 hexokinase inhibitors, primary screen, biochemical, fluorescence, uHTS. inhibition, % at 20 µM. AID 493160, 2011. hit rate 0.16% among 340,000. recombinant HKDC1, G6PDH/diaphorase resazurin coupled fluorescence;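 active = inhibition above about 35% when tested at 20 µM, limit read from the data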;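 note: plate controls were DMSO wells with enzyme for no effect and DMSO wells lacking enzyme for full effect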
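Assay system: in-house recombinant HK5 (HKDC1) enzyme. Input: HKDC1 at 5 µg/mL. Medium: Tris pH 8.0 buffer with MgCl2, Tween-20, BSA, BME. Dosing: single 20 µM dose. Schedule: 90 min reaction incubation at room temperature, dark. Signal: resazurin-to-resorufin fluorescence via G6PDH and diaphorase coupling, 525/613 nm. Controls: DMSO-enzyme wells negative, buffer-substituted wells positive.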
LMPTP inh – LMPTP phosphatase inhibitors, primary screen, biochemical, fluorescence intensity, uHTS. Low molecular weight phosphotyrosine protein phosphatase (Homo sapiens), P24666. recombinant LMPTP-A, OMFP fluorogenic substrate. inhibition, % at 20 µM. hit rate 0.22% among 360,000. AID 651560, 2012;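 active = compounds that cut the enzyme signal by at least half of the control window in the single-dose screen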;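 note: plate controls were DMSO wells with enzyme plus substrate for no effect and substrate without enzyme for full effect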
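Test system: LMPTP-A, protein tyrosine phosphatase of low molecular weight; Input: 0.625 nM enzyme; Incubation: 50 min dark incubation at room temperature; Signal: endpoint fluorescence intensity from OMFP dephosphorylation; Read-out basis: % inhibition versus control wells.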
Scp1 inh – Scp-1 phosphatase inhibitors, primary screen, biochemical, colorimetric, uHTS. hit rate 0.88% among 340,000. Recombinant Scp1, phosphopeptide, malachite green phosphate absorbance. Carboxy-terminal domain RNA polymerase II polypeptide A small phosphatase 1 (Homo …. inhibition, % at 20 µM;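 active = inhibition above about 50% at 20 µM, limit read from the data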;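 note: plate controls were DMSO wells with enzyme for no effect and wells lacking enzyme for full effect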
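assay system = SCP-1 phosphatase catalytic domain, residues 76-261 | buffer or medium = 50 mM Tris acetate pH 5.5, 0.005% Tween-20, 10 mM MgCl2 | incubation = enzyme reaction 45 min at room temperature, colour 5 min, stabilisation 30 min | signal = Phosphate-binding colour reagent, absorbance read at 630 nm | measure = % inhibition at 20 µM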
SUMO1-SIM PPI – modulators of SUMO1 protein-protein interactions, primary screen, biochemical, uHTS | Small ubiquitin-related modifier 1 (Homo sapiens), P63165 | SUMO1 binding to a labelled peptide, TR-FRET, 1 h | inhibition, % at 20 µM | hit rate 0.33% among 360,000 | AID 602429, 2012; in the data active = inhibition above about 37%
DNMT1 inh – human DNMT1 methyltransferase inhibitors, primary screen, biochemical, molecular beacon, fluorescence, HinP1I cleavage, uHTS; DNA (cytosine-5)-methyltransferase 1 (Homo sapiens), P26358; AID 588458, 2011; inhibition (reported as % activation of signal), % at 10 µM; hit rate 0.83% among 360,000; in the data active = inhibition above about 50%
Target sequence (P26358 504-1616 limits assumed): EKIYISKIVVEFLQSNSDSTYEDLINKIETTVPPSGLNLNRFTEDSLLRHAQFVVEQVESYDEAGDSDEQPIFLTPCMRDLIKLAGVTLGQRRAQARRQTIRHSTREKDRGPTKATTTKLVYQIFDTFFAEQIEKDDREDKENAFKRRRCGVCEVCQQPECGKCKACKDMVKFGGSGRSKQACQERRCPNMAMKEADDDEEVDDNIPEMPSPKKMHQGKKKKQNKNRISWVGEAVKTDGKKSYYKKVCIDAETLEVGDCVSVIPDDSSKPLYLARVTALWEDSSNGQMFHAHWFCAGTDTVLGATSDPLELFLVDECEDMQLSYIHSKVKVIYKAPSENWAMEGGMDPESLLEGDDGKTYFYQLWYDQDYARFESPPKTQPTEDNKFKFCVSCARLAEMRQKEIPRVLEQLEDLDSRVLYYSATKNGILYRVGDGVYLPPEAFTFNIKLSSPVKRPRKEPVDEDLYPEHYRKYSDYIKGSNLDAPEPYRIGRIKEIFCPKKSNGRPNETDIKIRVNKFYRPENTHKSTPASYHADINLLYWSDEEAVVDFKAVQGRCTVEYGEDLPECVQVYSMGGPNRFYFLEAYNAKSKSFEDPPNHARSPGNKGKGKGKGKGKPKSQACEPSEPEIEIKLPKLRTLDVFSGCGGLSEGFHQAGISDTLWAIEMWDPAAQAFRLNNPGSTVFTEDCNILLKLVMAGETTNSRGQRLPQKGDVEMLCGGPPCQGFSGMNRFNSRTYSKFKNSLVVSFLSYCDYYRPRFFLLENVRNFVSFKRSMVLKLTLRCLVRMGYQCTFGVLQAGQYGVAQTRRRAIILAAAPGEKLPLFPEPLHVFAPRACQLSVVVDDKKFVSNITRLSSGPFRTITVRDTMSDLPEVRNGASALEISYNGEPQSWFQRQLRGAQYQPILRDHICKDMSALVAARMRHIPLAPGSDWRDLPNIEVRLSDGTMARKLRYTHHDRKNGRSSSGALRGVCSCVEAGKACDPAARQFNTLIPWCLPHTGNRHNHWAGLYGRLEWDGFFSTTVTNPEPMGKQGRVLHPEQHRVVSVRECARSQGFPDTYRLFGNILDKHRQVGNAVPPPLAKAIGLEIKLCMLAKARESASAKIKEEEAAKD
STEP block – STEP phosphatase inhibitors, primary screen, biochemical, fluorescence intensity, uHTS | hit rate 0.25% among 360,000 | recombinant STEP, OMFP fluorogenic substrate | Tyrosine-protein phosphatase non-receptor type 5 (Homo sapiens), P54829 | inhibition, % at 20 µM;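 active = inhibition at 20 µM, scaled per plate between control wells, above about 37%, limit read from the data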;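 note: 0% = DMSO with enzyme and substrate and 100% = substrate only without enzyme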
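Material: STEP (striatal-enriched tyrosine phosphatase) enzyme, cell-free; Compound dosing: 20 µM single dose in 1% DMSO; Technique: fluorescence read at 480 nm ex / 540 nm em; Times: reaction 20 min, ambient temperature; Medium: 50 mM Bis-Tris pH 6.0 with 2.5 mM DTT and 0.005% Tween 20; Also added: OMFP at 25 µM.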
* marks the source's active call; other numbers are inactive results; / = no result shown. Rows were chosen to be rich in hits. Some 1.8% of all compounds tested hit in one or more screens of this group.

SMILES	HKDC1 inh	LMPTP inh	Scp1 inh	SUMO1-SIM PPI	DNMT1 inh	STEP block
COc1ccc(NC(=O)C(=O)N/N=C\c2ccc(CNC(=O)C(=O)Nc3ccc(C)c(C)c3)o2)c(OC)c1	-3.8	/	68.1*	/	/	/
CCn1c(=NC(=O)c2cccc(N3C(=O)CCC3=O)c2)sc2c(C)ccc(OC)c21	-7.1	3.3	-6.8	-14.9	-2.6	0.6
CN(C)S(=O)(=O)c1ccc(NC(=O)CN2CCN(c3ccccn3)CC2)cc1	1.4	1.2	-2.5	1.6	0.1	5.0
C=CCn1c(SC(F)F)nc2scc(-c3ccco3)c2c1=O	-2.0	3.7	-5.2	0.9	3.3	5.6
CN(C)CCCNc1nc(-c2ccccc2)nc2ccccc12	-1.2	27.8	-3.6	-22.6	-5.5	0.7
c1ccc(CN2CCN(CCCNc3ccc4nnc(-c5ccccc5)n4n3)CC2)cc1	-1.2	3.6	-12.9	-9.5	1.5	3.3
O=C1c2cccnc2C(=O)N1Cc1ccc(S(=O)(=O)N2CCN(c3ccc(Cl)cc3)CC2)cc1	2.1	2.4	-11.2	60.2*	-1.4	1.7
C[C@H](NC(=O)c1cc2c(cn1)[nH]c1ccccc12)C(=O)O	-15.5	2.3	-12.5	3.3	1.1	90.3*
CC1(OC(=O)C2CCCC2)C(=O)C=C2C=C(c3ccsc3)OC=C2C1=O (stereo not drawn)	18.0	-0.2	-1.0	25.3	-5.5	1.4
COc1ccc(OCC(=O)N/N=C/c2cccn2-c2cccc(C(=O)O)c2)cc1	-2.7	0.7	32.3	13.4	52.8*	-0.7
O=C(COC(=O)c1ccccc1)Nc1cc(S(=O)(=O)N2CCCCCC2)ccc1Cl	-6.6	2.6	-7.2	-1.3	5.3	3.3
CC(C)CC(=O)c1c[nH]c(C(=O)NCCCN2CCOCC2)c1	-7.2	-1.3	-8.0	45.4*	3.1	1.4
CC(=O)Nc1cccc(NC(=O)C2CC(=O)N(CCc3ccc(F)cc3)C2)c1 (stereo not drawn)	-1.8	-1.8	-3.0	1.6	-0.4	1.4
CN1CCN(C(=O)c2ccc(S(=O)(=O)c3ccc(Br)cc3)cc2)CC1	-7.8	1.1	-11.9	0.2	0.4	0.1
c1ccc(CNc2c3ccccc3nc3ccccc23)cc1	-5.4	60.8*	-11.0	-22.5	67.2*	2.5
CC(=O)c1cccc(-c2ccc3c(=O)[nH]c(Nc4ccccc4)cc3c2)c1	6.7	19.0	7.1	34.2	105.3*	20.1
Cc1ccc(NC(=O)N/C=C/c2ccco2)cc1C	3.2	0.6	-6.0	14.7	56.7*	2.4
Cc1oc(-c2cc(F)ccc2F)nc1CN1CCC(C(=O)N2CCOCC2)CC1	4.0	-1.3	-7.3	43.9*	1.3	0.3
COc1ccccc1NC(=O)Cc1nc(=O)[nH]c(=O)[nH]1	/	-0.5	/	4.9	-1.4	-0.1
COc1ccc2cc1Oc1ccc(cc1)CC1c3c(cc(OC)c4c3Oc3cc5c(cc3O4)CCNC5C2)CCN1C (stereo not drawn)	-0.7	77.2*	-1.4	-26.6	-31.5	1.3
CCCCn1c(=O)[nH]c2nc3cc(N)ccc3nc2c1=O	17.1	-3.0	-5.1	-19.5	54.1*	-77.1
Cc1cccc(N2CCN(C(=O)CN3C(=O)NC(C)(C4CC4)C3=O)CC2)c1C (stereo not drawn)	3.4	0.6	-0.1	44.7*	46.5	0.9
O=c1cc(-c2ccc(O)c(O)c2)oc2c1ccc1ccccc12	8.1	15.2	1.5	75.2*	0.6	4.3
CCOc1cc(Cl)c(NC(C)=O)cc1OCC	-7.1	-1.8	-11.1	-0.9	2.6	-3.4
Nc1nccnc1C(=O)OCC(=O)c1ccc[nH]1	2.9	4.3	-2.3	-11.3	-3.1	0.7
SMILES	HKDC1 inh	LMPTP inh	Scp1 inh	SUMO1-SIM PPI	DNMT1 inh	STEP block
CC(C)(C)c1cc(-c2csc(Nc3ccccc3)[n+]2Cc2ccc(C(=O)O)cc2)cc(C(C)(C)C)c1O	10.3	1.3	17.4	41.9*	18.7	11.9
CCN(CC)CCCNc1ccc2ncn3c4ccc(O)cc4c(=O)c1c23	29.0	22.9	2.2	-10.6	133.4*	-39.8
COc1ccc(CNCc2cn(-c3cccc(F)c3)nc2-c2ccc(C)o2)cc1	2.9	8.3	-1.8	-4.9	-3.4	2.3
COc1ccc(C(=O)Nc2nc3cc4c(cc3s2)OCCO4)c(OC)c1	3.7	4.3	1.9	47.3*	-11.6	-0.2
O=C(COc1ccccc1Cl)NCCCNC(=O)c1ccncc1	2.0	-0.8	8.9	3.0	-0.9	-1.5
CCn1c(=NC(=O)c2ccc(S(=O)(=O)N3CCOCC3)cc2)sc2cccc(OC)c21	-1.1	2.4	-12.6	42.7*	-7.1	-3.0
O=C(CNC(=O)c1ccccc1)N/N=C/c1ccccc1Cl	-8.1	-1.3	-6.5	48.1*	-4.7	-0.8
CC1=C(CC(=O)O)c2cc(F)ccc2/C1=C\c1ccc(S(C)=O)cc1 (stereo not drawn)	0.8	-0.3	-0.7	-22.1	-3.1	0.8
COc1ccccc1C(=O)NC(CCSC)C(=O)NCCCSc1ccccc1 (stereo not drawn)	1.1	-2.9	-11.8	5.0	-1.0	-0.3
CCC(CO)Oc1cc(NC(=O)c2ccccc2F)c2ncn(C(C)C)c2c1 (stereo not drawn)	25.4	-2.3	4.0	92.0*	-30.1	1.8
O=C(Nc1ccnn1C1CCN(Cc2ccc(C#CCCO)cc2)CC1)c1cccc(F)c1	1.1	-0.2	-2.2	7.3	-0.3	1.5
Cc1cc(=O)oc2cc(OCc3ccc(C(=O)OCC(=O)NC4CCS(=O)(=O)C4)cc3)ccc12 (stereo not drawn)	0.4	13.2	49.8	56.9*	19.6	5.6
CSc1cccc(NC(=S)NC(=O)CCc2ccccc2)c1	1.5	3.4	-20.2	38.3*	-1.3	4.2
O=C(NN1C(=O)/C(=C/C=C/c2ccco2)SC1=S)c1ccncc1	34.2	44.6	72.0*	101.4*	83.7*	55.3*
CCOC(=O)C1=C(C)c2ccccc2N(C(=O)OC)C1(C)C(=O)OCC (stereo not drawn)	21.0	0.6	98.2*	2.5	11.9	1.5
CCC(CO)Oc1cc(NC(=O)c2ccccc2C)c2ncn(C(C)C)c2c1 (stereo not drawn)	23.1	-2.1	-5.9	50.0*	-45.9	-3.0
O=C(NCC1CCCO1)c1cccc(F)c1 (stereo not drawn)	-6.5	-2.1	3.6	1.3	1.6	-3.4
O=c1[nH]c2ccccc2c2nc(-c3cccc(S(=O)(=O)N4CCCC4)c3)nn12	24.5	7.3	7.7	42.3*	-1.8	9.1
